Assay results from ChEMBL document CHEMBL3797069, “Betulin Derivatives Effectively Suppress Inflammation in Vitro and in Vivo” (J Nat Prod, 2016).
Activity calls are given as the source filed them. The rule behind the calls is not given here.

Assays:
[1] = system: J774; assay: Antiinflammatory activity in mouse J774 cells assessed as inhibition of LPS-induced nitric oxide production measured as remaining nitric oxide levels at 10 uM by Griess assay; assay type: functional
Summary of the method: (§1)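 Confluent J774 monolayers were treated with LPS plus compound at 10 μM in fresh medium, 24 h. NO was read as accumulated nitrite in the medium by Griess reaction. n = 4, mean ± SEM versus cells cultured with LPS only.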

[2] = system: J774; assay: Antiinflammatory activity against mouse J774 cells assessed as inhibition of LPS-induced IL-6 production measured as remaining IL-6 levels at 10 uM after 24 hrs by ELISA; assay type: functional
Summary of the method: (§2)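 J774 macrophages were grown 72 h to confluence, then exposed to LPS with compound at 10 μM in fresh medium for 24 h. IL-6 and MCP-1 in the culture medium were quantified by ELISA. n = 4, mean ± SEM relative to LPS-only cells.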

[3] = system: J774; assay: Antiinflammatory activity against mouse J774 cells assessed as inhibition of LPS-induced COX-2 expression measured as remaining protein levels at 10 uM after 24 hrs by Western blot analysis; assay type: functional
Summary of the method: (§3)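 Murine J774 macrophages were grown 72 h to confluence in DMEM with 10% heat-inactivated FBS at 37 °C, 5% CO2. Compound was added in fresh medium with LPS for 24 h. Cells were lysed, and 20 μg protein was immunoblotted for COX-2 or iNOS with actin as the loading control, detected by chemiluminescence. n = 4, mean ± SEM versus LPS alone.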

[4] = system: J774; assay: Antiinflammatory activity against mouse J774 cells assessed as inhibition of LPS-induced MCP-1 production measured as remaining MCP-1 levels at 10 uM after 24 hrs by ELISA; assay type: functional; summary of the method: as §2
[5] = system: J774; assay: Antiinflammatory activity in mouse J774 cells assessed as inhibition of LPS-induced iNOS expression measured as remaining protein levels at 10 uM after 24 hrs by Western blot analysis; assay type: functional; summary of the method: as §3
[6] = system: J774; assay: Antiinflammatory activity against mouse J774 cells assessed as inhibition of LPS-induced iNOS expression after 24 hrs by Western blot analysis; assay type: functional, cell-based; conditions: J774, 24 h
Summary of the method: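 Murine J774 macrophages in DMEM with 10% heat-inactivated FBS, grown 72 h to confluence, then given LPS plus compound in fresh medium for 24 h. Cells washed in ice-cold PBS and lysed; 20 μg protein per lane on Western blot for iNOS, with β-actin as loading control and chemiluminescent detection. Values relative to LPS-only cells; mean ± SEM, n = 4.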

[7] = system: J774; assay: Inhibition of LPS-induced iNOS mRNA levels in mouse J774 cells after 6 hrs by qRT-PCR method; assay type: functional, cell-based
Summary of the method: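 Activated J774 cells received compound at 10 μM alongside LPS. At 3, 6 or 24 h, total RNA was extracted and iNOS, IL-6 or MCP-1 mRNA was measured by TaqMan quantitative RT-PCR (40 cycles, 95 °C/60 °C) in duplicate. Levels came from a standard curve and were normalized to GAPDH. n = 4 versus LPS only.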

[8] = system: J774; assay: Antiinflammatory activity against mouse J774 cells assessed as inhibition of LPS-induced nitric oxide production at 10 uM by Griess assay; assay type: functional; summary of the method: as §1
[9] = system: J774; assay: Antiinflammatory activity against mouse J774 cells assessed as inhibition of LPS-induced MCP-1 production at 10 uM after 24 hrs by ELISA; assay type: functional; conditions: J774, 24 h; summary of the method: as §2
[10] = system: J774; assay: Antiinflammatory activity against mouse J774 cells assessed as inhibition of LPS-induced iNOS expression at 10 uM after 24 hrs by Western blot analysis; assay type: functional, cell-based; summary of the method: as §3
[11] = system: J774; assay: Antiinflammatory activity against mouse J774 cells assessed as inhibition of LPS-induced COX-2 expression at 10 uM after 24 hrs by Western blot analysis; assay type: functional; conditions: J774, 24 h; summary of the method: as §3
[12] = system: J774; assay: Antiinflammatory activity against mouse J774 cells assessed as inhibition of LPS-induced IL-6 production at 10 uM after 24 hrs by ELISA; assay type: functional; conditions: J774, 24 h; summary of the method: as §2

C=C(C)[C@@H]1CC[C@]2(C(=O)O)CC[C@]3(C)[C@H](CC[C@@H]4[C@@]5(C)Cc6c([nH]c7ccc(OC)cc67)C(C)(C)[C@@H]5CC[C@]43C)[C@@H]12
Remaining nitric oxide level (% of LPS-only control) [1]: 97.5% | Remaining IL-6 level (% of LPS-only) [2]: 123.5% | Activity [3]: 162.6% | Activity [4]: 73.1% | Activity [5]: 95.1%

C=C(C)[C@@H]1CC[C@]2(/C=N/O)CC[C@]3(C)[C@H](CC[C@@H]4[C@@]5(C)CC[C@H](O)C(C)(C)[C@@H]5CC[C@]43C)[C@@H]12
Remaining nitric oxide level (% of LPS-only control) [1]: 31.3% | IC50 [6]: 300 nM | Remaining IL-6 level (% of LPS-only) [2]: 98.3% | inhibition [7]: inactive | Activity [3]: 127% | Activity [4]: 136.9% | Activity [5]: 6.2%

C=C(C)[C@@H]1CC[C@]2(C(N)=O)CC[C@]3(C)[C@H](CC[C@@H]4[C@@]5(C)Cc6cnoc6C(C)(C)[C@@H]5CC[C@]43C)[C@@H]12
Remaining nitric oxide level (% of LPS-only control) [1]: 66.5% | IC50 [6]: 300 nM | Remaining IL-6 level (% of LPS-only) [2]: 90.9% | inhibition [7]: inactive | Activity [3]: 105.5% | Activity [4]: 57.6% | Activity [5]: 8.3%

C[C@@H]1C[C@H]2[C@@H]3CCC4=CC(=O)C=C[C@]4(C)[C@@]3(F)[C@@H](O)C[C@]2(C)[C@@]1(O)C(=O)CO [DEXAMETHASONE]
inhibition at 10 µM [8]: 85% | inhibition at 10 µM [9]: 38% | inhibition [10]: Active | inhibition at 10 µM [11]: 90% | inhibition at 10 µM [12]: 86%

C=C(C)[C@@H]1CC[C@]2(C(=O)O)CC[C@]3(C)[C@H](CC[C@@H]4[C@@]5(C)CC6OC(C)(C)OC6C(C)(C)[C@@H]5CC[C@]43C)[C@@H]12 (some centres undefined)
Remaining nitric oxide level (% of LPS-only control) [1]: 75.2% | Remaining IL-6 level (% of LPS-only) [2]: 131.7% | Activity [3]: 117.4% | Activity [4]: 87% | Activity [5]: 40.7%

CC1(C)CC[C@]23CC[C@]4(C)[C@H](CC[C@@H]5[C@@]6(C)Cc7c([nH]c8ccccc78)C(C)(C)[C@@H]6CC[C@]54C)[C@H]2C1OC3
Remaining nitric oxide level (% of LPS-only control) [1]: 96.5% | Remaining IL-6 level (% of LPS-only) [2]: 92.1% | Activity [3]: 94.8% | Activity [4]: 96.2% | Activity [5]: 94.5%

C=C(C)[C@@H]1CC[C@]2(C(=O)O)CC[C@]3(C)[C@H](CC[C@@H]4[C@@]5(C)C[C@H](O)[C@H](O)C(C)(C)[C@@H]5CC[C@]43C)[C@@H]12
Remaining nitric oxide level (% of LPS-only control) [1]: 71.4% | Remaining IL-6 level (% of LPS-only) [2]: 70.7% | Activity [3]: 93.4% | Activity [4]: 68.3% | Activity [5]: 63.6%

C=C(C)[C@@H]1CC[C@]2(C(=O)O)CC[C@]3(C)[C@H](CC[C@@H]4[C@@]5(C)Cc6c([nH]c7ccccc67)C(C)(C)[C@@H]5CC[C@]43C)[C@@H]12
Remaining nitric oxide level (% of LPS-only control) [1]: 79.5% | Remaining IL-6 level (% of LPS-only) [2]: 108.9% | Activity [3]: 140.9% | Activity [4]: 83.4% | Activity [5]: 66.6%
